Laboratory results taken from ChEMBL document CHEMBL1152997, “Prevalence of and molecular basis for tuberculosis drug resistance in the Republic of Georgia: validation of a QIAplex system for detection of drug resistance-related mutations” (2008).

Key:
Format in all cases: functional
[1] = system: Mycobacterium tuberculosis; test: Antimycobacterial activity against Mycobacterium tuberculosis clinical isolates from tuberculosis patient assessed as percent sensitive isolates at 2 ug/ml by absolute-concentration method
Outline: (§1)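 Consecutive clinical M. tuberculosis isolates (196), Tbilisi, Jan–Mar 2006, primary culture on Lowenstein-Jensen medium. Suspension adjusted to 1 McFarland in sterile saline. 0.2 ml was plated onto drug-containing solid medium: a 10-fold dilution series for the 2, 4 and 40 µg/ml media, and a 100-fold dilution for the 0.2 µg/ml medium. Incubation at 37°C, 5–10% CO2, 28 days.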

[2] = system: Mycobacterium tuberculosis; test: Antimycobacterial activity against Mycobacterium tuberculosis clinical isolates from tuberculosis patient assessed as percent specific isolates at 2 ug/ml by absolute-concentration method
[3] = system: Mycobacterium tuberculosis; test: Antimycobacterial activity against Mycobacterium tuberculosis clinical isolates from tuberculosis patient assessed as percent sensitive isolates at 0.2 ug/ml by absolute-concentration method; outline: as §1
[4] = system: Mycobacterium tuberculosis; test: Antimycobacterial activity against Mycobacterium tuberculosis clinical isolates from tuberculosis patient assessed as percent specific isolates at 0.2 ug/ml by absolute-concentration method
[5] = system: Mycobacterium tuberculosis; test: Antimycobacterial activity against Mycobacterium tuberculosis clinical isolates from tuberculosis patient assessed as percent sensitive isolates at 40 ug/ml by absolute-concentration method; outline: as §1
[6] = system: Mycobacterium tuberculosis; test: Antimycobacterial activity against Mycobacterium tuberculosis clinical isolates from tuberculosis patient assessed as percent specific isolates at 40 ug/ml by absolute-concentration method
[7] = system: Mycobacterium tuberculosis; test: Antimycobacterial activity against Mycobacterium tuberculosis clinical isolates from tuberculosis patient assessed as percent sensitive isolates at 4 ug/ml by absolute-concentration method; outline: as §1
[8] = system: Mycobacterium tuberculosis; test: Antimycobacterial activity against Mycobacterium tuberculosis clinical isolates from tuberculosis patient assessed as percent specific isolates at 4 ug/ml by absolute-concentration method

CC[C@@H](CO)NCCN[C@@H](CC)CO [ETHAMBUTOL]
Activity [1]: 50%
Activity [2]: 98.9%

NNC(=O)c1ccncc1 [ISONIAZID]
Activity [3]: 85.4%
Activity [4]: 96.1%

CO[C@H]1/C=C/O[C@@]2(C)Oc3c(C)c(O)c4c(O)c(c(/C=N/N5CCN(C)CC5)c(O)c4c3C2=O)NC(=O)/C(C)=C\C=C\[C@H](C)[C@H](O)[C@@H](C)[C@@H](O)[C@@H](C)[C@H](OC(C)=O)[C@@H]1C [RIFAMPIN]
Activity [5]: 94.5%
Activity [6]: 99.4%

CN[C@@H]1[C@H](O[C@H]2[C@H](O[C@H]3[C@H](O)[C@@H](O)[C@H](N=C(N)N)[C@@H](O)[C@@H]3N=C(N)N)O[C@@H](C)[C@]2(O)C=O)O[C@@H](CO)[C@H](O)[C@H]1O [STREPTOMYCIN]
Activity [7]: 69.6%
Activity [8]: 99.2%
